{
  "source": "ChEMBL document CHEMBL1124444",
  "about": "“Hydroxyacetophenone-derived antagonists of the peptidoleukotrienes” (1989)",
  "key": {"Cavia porcellus [1]": {"species_on_record": "Cavia porcellus", "experiment": "Percent inhibition of the leukotriene E4 (LTE4)-induced contraction of guinea pig tracheal spirals at 50 uM concentration; NS means data was not statistically significant.", "type": "functional", "details": "Trachea", "in_short": "(§1)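 Guinea pig tracheal spirals were split into paired sections in 10 mL baths of modified Krebs at 37 °C, gassed with 95% O₂/5% CO₂, under 2 g resting tension. After 60 min equilibration (washes every 15 min), reproducible contractions to 8 nM LTD₄ or 8 nM LTE₄ were obtained. Compound was added for 10 min, then agonist challenge repeated; percent inhibition is relative to the vehicle-treated paired section.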"}, "Cavia porcellus [2]": {"species_on_record": "Cavia porcellus", "experiment": "(§2) Percent inhibition of the leukotriene E4 (LTE4)-induced contraction of guinea pig tracheal spirals at 10 uM concentration; NS means data was not statistically significant.", "type": "functional", "details": "Trachea", "in_short": "as §1"}, "Cavia porcellus [3]": {"species_on_record": "Cavia porcellus", "experiment": "Percent inhibition of the leukotriene D4 (LTD4)-induced contraction of guinea pig tracheal spirals at 100 uM concentration", "type": "functional", "details": "Trachea", "in_short": "as §1"}, "Cavia porcellus [4]": {"species_on_record": "Cavia porcellus", "experiment": "Inhibition of the leukotriene D4 (LTD4)-induced contraction of guinea pig tracheal spirals at 10 uM concentration", "type": "functional", "details": "Trachea", "in_short": "as §1"}, "Cavia porcellus [5]": {"species_on_record": "Cavia porcellus", "experiment": "Percent inhibition of the leukotriene D4 (LTD4)-induced contraction of guinea pig tracheal spirals at 50 uM concentration; NS means data was not statistically significant.", "type": "functional", "details": "Trachea", "in_short": "as §1"}, "Cavia porcellus [6]": {"species_on_record": "Cavia porcellus", "experiment": "Percent inhibition of the leukotriene E4 (LTE4)-induced contraction of guinea pig tracheal spirals at 5 uM concentration", "type": "functional", "details": "Trachea", "in_short": "as §1"}, "Cavia porcellus [7]": {"system": "Cavia porcellus", "experiment": "Compound (50 mg/kg, intraperitoneally) was tested in spontaneously breathing, conscious guinea pigs challenged with aerosolized LTD4 (60-min pretreatment)", "type": "functional"}, "[8]": {"molecular_target": "T1, Cysteinyl leukotriene receptor 1 (Cavia porcellus) (UniProt Q2NNR5)", "T1 sequence (whole entry)": "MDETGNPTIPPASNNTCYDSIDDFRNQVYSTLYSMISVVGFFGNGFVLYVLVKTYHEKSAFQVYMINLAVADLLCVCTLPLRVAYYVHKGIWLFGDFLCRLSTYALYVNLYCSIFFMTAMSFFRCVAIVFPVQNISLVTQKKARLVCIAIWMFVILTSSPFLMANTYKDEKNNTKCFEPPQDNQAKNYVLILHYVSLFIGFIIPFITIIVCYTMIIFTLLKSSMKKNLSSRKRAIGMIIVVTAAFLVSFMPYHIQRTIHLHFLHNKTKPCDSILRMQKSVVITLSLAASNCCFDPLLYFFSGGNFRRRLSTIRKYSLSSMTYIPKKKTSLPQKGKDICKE", "experiment": "Dissociation constant (KB) […] was evaluated in vitro in isolated guinea pig tracheal strips"}, "Cavia porcellus [9]": {"species_on_record": "Cavia porcellus", "experiment": "Percent inhibition of the leukotriene E4 (LTE4)-induced contraction of guinea pig tracheal spirals at 1 uM concentration; NS means data was not statistically significant", "details": "Trachea"}, "Cavia porcellus [10]": {"species_on_record": "Cavia porcellus", "experiment": "Percent inhibition of the leukotriene E4 (LTE4)-induced contraction of guinea pig tracheal spirals at 3.3 uM concentration", "details": "Trachea"}, "[11]": {"molecular_target": "T1, Cysteinyl leukotriene receptor 1 (Cavia porcellus)", "experiment": "Dissociation constant (KB) versus Cysteinyl leukotriene D4 receptor was evaluated in vitro in isolated guinea pig tracheal strips"}, "Cavia porcellus [12]": {"species_on_record": "Cavia porcellus", "experiment": "Percent inhibition of the leukotriene D4 (LTD4)-induced contraction of guinea pig tracheal spirals at 10 uM concentration", "type": "functional", "details": "Trachea", "in_short": "as §1"}, "Cavia porcellus [13]": {"species_on_record": "Cavia porcellus", "experiment": "Percent inhibition of the leukotriene E4 (LTE4)-induced contraction of guinea pig tracheal spirals at 50 uM concentration", "type": "functional", "details": "Trachea", "in_short": "as §1"}, "Cavia porcellus [14]": {"species_on_record": "Cavia porcellus", "experiment": "Percent inhibition of the leukotriene D4 (LTD4)-induced contraction of guinea pig tracheal spirals at 4 uM concentration; NS means data was not statistically significant.", "type": "functional", "details": "Trachea", "in_short": "as §1"}, "Cavia porcellus [15]": {"species_on_record": "Cavia porcellus", "experiment": "Percent inhibition of the leukotriene E4 (LTE4)-induced contraction of guinea pig tracheal spirals at 1 uM concentration", "details": "Trachea"}, "Cavia porcellus [16]": {"species_on_record": "Cavia porcellus", "experiment": "Percent inhibition of the leukotriene E4 (LTE4)-induced contraction of guinea pig tracheal spirals at 0.33 uM concentration", "details": "Trachea"}, "Cavia porcellus [17]": {"species_on_record": "Cavia porcellus", "experiment": "Percent inhibition of the leukotriene E4 (LTE4)-induced contraction of guinea pig tracheal spirals at 1 uM concentration", "type": "functional", "details": "Trachea", "in_short": "as §1"}, "Cavia porcellus [18]": {"system": "Cavia porcellus", "experiment": "Compound (50 mg/kg, intraperitoneally) was tested in spontaneously breathing, conscious guinea pigs challenged with aerosolized LTD4 (30-min pretreatment)", "type": "functional"}, "Cavia porcellus [19]": {"species_on_record": "Cavia porcellus", "experiment": "Percent inhibition of the leukotriene D4 (LTD4)-induced contraction of guinea pig tracheal spirals at 4 uM concentration", "type": "functional", "details": "Trachea", "in_short": "as §1"}, "Cavia porcellus [20]": {"species_on_record": "Cavia porcellus", "experiment": "Percent inhibition of the leukotriene E4 (LTE4)-induced contraction of guinea pig tracheal spirals at 10 uM concentration", "type": "functional", "details": "Trachea", "in_short": "as §1"}, "Cavia porcellus [21]": {"species_on_record": "Cavia porcellus", "experiment": "Percent inhibition of the leukotriene E4 ([…])-induced contraction of guinea pig tracheal spirals at 1 uM concentration; NS means data was not statistically significant.", "type": "functional", "details": "Trachea", "in_short": "as §1"}, "Cavia porcellus [22]": {"species_on_record": "Cavia porcellus", "experiment": "as §2", "type": "functional", "details": "Trachea", "in_short": "as §1"}},
  "data": [
    {"smiles": "CCCc1c(OCc2ccc(C(=O)O)cc2OC)ccc(C(=O)O)c1O", "values": [
      {"measurement": "inhibition", "setting": "Cavia porcellus [1]", "value": "Not statistically significant"}
    ]},
    {"smiles": "CCCc1cc2c(C)cc(=O)oc2cc1OCc1ccc(C(=O)O)cc1OC", "values": [
      {"measurement": "inhibition", "setting": "Cavia porcellus [2]", "value": "Not statistically significant"}
    ]},
    {"smiles": "CCCc1c(OCc2cccc(C(=O)O)c2)ccc(C(C)=O)c1O", "values": [
      {"measurement": "inhibition at 100 µM", "setting": "Cavia porcellus [3]", "value": 100, "unit": "%"},
      {"measurement": "inhibition at 10 µM", "setting": "Cavia porcellus [4]", "value": 50, "unit": "%"}
    ]},
    {"smiles": "CCCCCCc1c(OCc2ccc(C(=O)O)cc2OC)ccc(C(C)=O)c1O", "values": [
      {"measurement": "inhibition", "setting": "Cavia porcellus [5]", "value": "Not statistically significant"}
    ]},
    {"smiles": "CCCc1c(OCc2ccc(C(=O)O)cc2OC)ccc(C(=O)OC)c1O", "values": [
      {"measurement": "inhibition at 5 µM", "setting": "Cavia porcellus [6]", "value": 52, "unit": "%"},
      {"measurement": "Protection", "setting": "Cavia porcellus [7]", "value": 29, "unit": "%"},
      {"measurement": "Kb", "setting": "[8]", "value": 3180, "unit": "nM"}
    ]},
    {"smiles": "CCCc1c(OCc2ccc(-c3nn[nH]n3)cc2OC)ccc(C(C)=O)c1O", "values": [
      {"measurement": "inhibition", "setting": "Cavia porcellus [9]", "value": "Not statistically significant"},
      {"measurement": "inhibition at 3.3 µM", "setting": "Cavia porcellus [10]", "value": 45, "unit": "%"}
    ]},
    {"smiles": "CCCc1c(OCc2ccc(C(=O)Nc3nn[nH]n3)cc2OC)ccc(C(C)=O)c1O", "values": [
      {"measurement": "inhibition at 3.3 µM", "setting": "Cavia porcellus [10]", "value": 43, "unit": "%"}
    ]},
    {"smiles": "CCCc1c(OCCCCc2nnn[nH]2)ccc(C(C)=O)c1O", "note": "[TOMELUKAST]", "values": [
      {"measurement": "Protection", "setting": "Cavia porcellus [7]", "value": 49, "unit": "%"},
      {"measurement": "Kb", "setting": "[11]", "value": 180, "unit": "nM"}
    ]},
    {"smiles": "CCCc1c(OCc2ccc(C(=O)O)cc2OC)ccc(C(C)=O)c1O", "values": [
      {"measurement": "Protection", "setting": "Cavia porcellus [7]", "value": 19, "unit": "%"},
      {"measurement": "Kb", "setting": "[11]", "value": 360, "unit": "nM"},
      {"measurement": "inhibition at 10 µM", "setting": "Cavia porcellus [4]", "value": 99, "unit": "%"}
    ]},
    {"smiles": "CCCc1c(OCc2ccc(C(=O)O)cc2OC)ccc(C=O)c1O", "values": [
      {"measurement": "inhibition at 10 µM", "setting": "Cavia porcellus [12]", "value": 54, "unit": "%"}
    ]},
    {"smiles": "CCCc1c(OCc2ccc(C(=O)O)cc2OC)ccc(C(N)=O)c1O", "values": [
      {"measurement": "inhibition at 10 µM", "setting": "Cavia porcellus [4]", "value": 72, "unit": "%"},
      {"measurement": "inhibition at 50 µM", "setting": "Cavia porcellus [13]", "value": 86, "unit": "%"}
    ]},
    {"smiles": "CCCc1c(OCc2ccc(C(=O)O)cc2OC)ccc(C(C)=O)c1N", "values": [
      {"measurement": "inhibition at 10 µM", "setting": "Cavia porcellus [4]", "value": 43, "unit": "%"},
      {"measurement": "inhibition", "setting": "Cavia porcellus [14]", "value": "Not statistically significant"}
    ]},
    {"smiles": "CCCc1c(OCc2cccc(NC(=O)c3ccccc3C(=O)O)c2)ccc(C(C)=O)c1O", "values": [
      {"measurement": "Protection", "setting": "Cavia porcellus [7]", "value": 9, "unit": "%"},
      {"measurement": "inhibition at 1 µM", "setting": "Cavia porcellus [15]", "value": 94, "unit": "%"},
      {"measurement": "Kb", "setting": "[8]", "value": 160, "unit": "nM"},
      {"measurement": "inhibition at 0.33 µM", "setting": "Cavia porcellus [16]", "value": 45, "unit": "%"}
    ]},
    {"smiles": "COc1cc(C(=O)O)ccc1COc1ccc(C(C)=O)c(O)c1CC(C)C", "values": [
      {"measurement": "inhibition at 1 µM", "setting": "Cavia porcellus [17]", "value": 22, "unit": "%"}
    ]},
    {"smiles": "CCCc1c(OCCCSCC(=O)O)ccc(C(C)=O)c1O", "values": [
      {"measurement": "inhibition at 100 µM", "setting": "Cavia porcellus [3]", "value": 100, "unit": "%"},
      {"measurement": "inhibition at 10 µM", "setting": "Cavia porcellus [4]", "value": 62, "unit": "%"}
    ]},
    {"smiles": "CCCc1c(OCc2ccc(C(=O)O)cc2OC)ccc2c(C)cc(=O)oc12", "values": [
      {"measurement": "Protection", "setting": "Cavia porcellus [18]", "value": 27, "unit": "%"},
      {"measurement": "inhibition at 4 µM", "setting": "Cavia porcellus [19]", "value": 44, "unit": "%"},
      {"measurement": "inhibition at 10 µM", "setting": "Cavia porcellus [4]", "value": 78, "unit": "%"}
    ]},
    {"smiles": "COc1cc(C(=O)O)ccc1COc1ccc(C(C)=O)c(O)c1C=C(C)C", "values": [
      {"measurement": "inhibition at 5 µM", "setting": "Cavia porcellus [6]", "value": 69, "unit": "%"}
    ]},
    {"smiles": "CCCc1c(OCc2ccc(C(=O)O)cc2OC)ccc(C(=O)CC)c1O", "values": [
      {"measurement": "inhibition at 10 µM", "setting": "Cavia porcellus [20]", "value": 97, "unit": "%"},
      {"measurement": "inhibition at 5 µM", "setting": "Cavia porcellus [6]", "value": 73, "unit": "%"},
      {"measurement": "inhibition", "setting": "Cavia porcellus [21]", "value": "Not statistically significant"}
    ]},
    {"smiles": "CCCc1c(OCc2ccc(C(=O)O)cc2OC)ccc(C(=O)N(C)C)c1O", "values": [
      {"measurement": "inhibition at 50 µM", "setting": "Cavia porcellus [13]", "value": 84, "unit": "%"},
      {"measurement": "inhibition", "setting": "Cavia porcellus [22]", "value": "Not statistically significant"}
    ]}
  ]
}
